Series [1] in a line: (§1) Toxicity liver stage against HepG2, at 10uM. The series is classed as cell-based. More on the design: test concentration 10 uM, cell line HepG2-A16-CD81EGFP. The following applies: human, HepG2-A16-CD81EGFP cells; read-out: INHIBITION
In outline: (§2)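 Uninfected HepG2-A16-CD81EGFP cells, 3 × 10^3 per well, 1536-well, plated on prespotted compound at 10 μM final, parasite-free screening media added to match infected plates; puromycin 10 μM positive, DMSO 0.5% negative; run in parallel with 48 h PbLuc assay at 37 °C, 5% CO2; viability by CellTiter-Glo luminescence, normalized to controls.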

The subject of series [2] is HepG2. Described as §1. In kind it is cell-based. More on the design: test concentration 10 uM, cell line HepG2-A16-CD81EGFP. To be noted: human, hepg2, 10 µM; 10 µM. In a few lines: as §2

Structures are written as SMILES.

For `CCc1c(C)nn2c(O)cc(C3CCN(C(=O)c4ccccn4)C3)nc12` (stereo not given), in series [1], the cytotoxicity at 10 µM was 6.7%. This compound had an INHIBITION in series [2] of 4.85%.
As to `Cc1ccc(CN2CCc3onc(C(=O)Nc4cccnc4)c3C2)o1`, the cytotoxicity at 10 µM in series [1] amounted to 5.15%.
Turning to `O=C(NCCc1cccs1)[C@]12COC[C@H]1CN(c1ncccn1)C2`, the cytotoxicity at 10 µM in series [1] is -109%.
On to `CCOC1CCCN(C(=O)c2cnc3c(cnn3C3CCCC3)c2)C1` (stereo not given), for which the cytotoxicity at 10 µM in series [1] is -3.74%.
Still for that read-out and setting: then `CS(=O)(=O)N[C@@H]1COC[C@@H]2CN(Cc3ccoc3)C[C@@H]21`, with -4.85%; and `COc1cccc(CNc2cnn(CC(F)F)c2)c1`, with -7.16%; and `Cn1nnc2c1CCN(Cc1ccccc1)C2COCC1CC1` (stereo not given), with 3.24%.
Same read-out and setting: the figure for `Cc1noc(C)c1CCN1CCCC1c1nc2cc(F)ccc2[nH]1` (stereo not given) is 9.3%; for `Cc1cc(C)nc(CN(C)C(=O)C(c2cccnc2)N2CCCC2)c1` (stereo not given) it is -45.4%; for `O=C(CN1CCC[C@H]1C(=O)O)NCCOc1cccc(Cl)c1` it is -22.6%.
For the compound `CC(=O)Nc1sc2c(c1C(=O)O)CCc1ccccc1-2`, the cytotoxicity at 10 µM in series [1] was 0.513%.
As for `Cc1ccoc1C(=O)N1CC[C@H]2[C@@H]1CCC(=O)N2c1cccnc1`, in series [1], the cytotoxicity at 10 µM was -70.4%.
Turning to `Cn1cnc(S(=O)(=O)N2C[C@H]3CC[C@@H](C2)N(Cc2cscn2)C3=O)c1`, the cytotoxicity at 10 µM in series [1] is -20.2%.
As for `Nc1nnc(SCC(=O)c2cc3c(cc2Cl)NC(=O)C3)s1`, the cytotoxicity at 10 µM in series [1] was -0.139%.
On to `CNC(=O)[C@@H]1C[C@@H](N)CN1C1CCN(Cc2ccccn2)CC1`, for which the cytotoxicity at 10 µM in series [1] was -53.5%.
In the case of `CCc1nc(C2CCCN2Cc2nnc(Cc3ccccc3)o2)no1` (stereo not given), in series [1], the cytotoxicity at 10 µM was -0.313%.
In the case of `COc1ccccc1OCCc1nnc(NC(=O)C2CC23CCC3)s1` (stereo not given), in series [1], the cytotoxicity at 10 µM is 1.26%.
In the case of `O=C(c1ccc(-n2cccn2)nc1)N1CCCC(n2cccn2)C1` (stereo not given), in series [1], the cytotoxicity at 10 µM was -4.75%.
Turning to `CCC(O)CN1CCN(C(=O)c2cc3ccccc3n2CC)CC1` (stereo not given), the cytotoxicity at 10 µM in series [1] is -0.579%.
Regarding `Cc1cn[nH]c1C1COCCN1Cc1ccsc1` (stereo not given), the cytotoxicity at 10 µM in series [1] came out at 2.56%.
For the compound `CCOC(=O)[C@@H]1[C@@H](c2ccccc2)CN2CCN(S(C)(=O)=O)C[C@H]12`, in series [1], the cytotoxicity at 10 µM was 0.227%.
On to `Cc1n[nH]c(C)c1CN1CCC(c2cc(C(C)C)n[nH]2)CC1`, for which the cytotoxicity at 10 µM in series [1] was -6.88%.
`O=C(C[C@@H]1COC[C@H]2CN(CC3CCOCC3)C[C@@H]12)N1CCCCO1`: the cytotoxicity at 10 µM in series [1] amounted to 7.49%.
As for `Cc1n[nH]cc1CNCc1ccnc(OCC(F)(F)F)c1`, the cytotoxicity at 10 µM in series [1] stood at 5.33%.
Regarding `Cc1noc(CNc2ccc(OC(F)F)cc2OC(F)F)n1`, the cytotoxicity at 10 µM in series [1] was determined as 1.85%.
For the compound `CCc1nnc2n1CCN(Cc1cc(Cl)c3c(c1)OCCO3)C2`, the cytotoxicity at 10 µM in series [1] was -8.95%.
Consider `CC1=Nc2c(c(=O)[nH]n2C2CCCC2)C(c2cccnc2)S1` (stereo not given), for which, in series [1], the cytotoxicity at 10 µM was -0.955%.
As to `Cc1nnc(CN(C)C2CCN(Cc3nnc(C4CCC4)o3)C2)n1C` (stereo not given), in series [1], the cytotoxicity at 10 µM was -8.15%.
On to `O[C@H]1CCN(CC2CCOC2)[C@H]1Cc1ccncc1` (stereo not given in full), for which, in series [1], the cytotoxicity at 10 µM was -2.32%.
`Fc1ccc(-c2nccnc2C2CCCNC2)cc1` (stereo not given): in series [1], the cytotoxicity at 10 µM was -23.8%.
As for `CN1CCN(Cc2nc3c(s2)CCCC3)[C@H]2CS(=O)(=O)C[C@H]21`, the cytotoxicity at 10 µM in series [1] was determined as 2.81%.
The same measure, in the same setting: the figure for `COc1c(CNCc2cccnc2N2CCCCC2)c(C)nn1C` is -151%; for `CC(C)c1ncc(Cl)c(C(=O)N2CCN(C3CCCC3)CC2)n1` it is 8.69%; for `O=C(NCc1cnc2n1CCN(Cc1nccs1)CC2)C1CCC1` it is 0.588%.
Take `c1cc(CN2CCOCC3(CCN(CC4CCOCC4)CC3)C2)ccn1`: the cytotoxicity at 10 µM in series [1] is -82.6%.
Still for that read-out and setting: the figure for `NC(=O)CN(C(=O)C1Cc2cc(Cl)ccc2O1)C1CCCC1` (stereo not given) is 10.1%; for `CCOCc1nc2c(c(N3CC=CC3)n1)CCN(C1CCOCC1)CC2` it is -25.2%.
With `CS(=O)(=O)NCc1cccc(COC2CCCCC2)c1`, the cytotoxicity at 10 µM in series [1] amounted to 3.12%.
In the case of `O=C(Cn1cnc2ccccc2c1=O)Nc1cc(C2CC2)n[nH]1`, the cytotoxicity at 10 µM in series [1] stood at 49.4%.
Consider `CC(C)n1ccc2c(C(=O)NC3CN4CCC3CC4)cccc21` (stereo not given), for which, in series [1], the cytotoxicity at 10 µM is -54.2%.
In the case of `CN1CCN(C2COC3(CCN(Cc4ccc(F)cc4)CC3)C2)CC1` (stereo not given), the cytotoxicity at 10 µM in series [1] is -97.4%.
Consider `O=C(C1=CC2(CCNCC2)c2ccccc21)N1CCCC1`, for which the cytotoxicity at 10 µM in series [1] is -2.07%.
With `O=C1CN(C(=O)c2ccc(F)cc2)CC(O)CN1Cc1cccs1` (stereo not given), the cytotoxicity at 10 µM in series [1] was -67.7%.
Consider `Cc1cc(N2Cc3cnc(CC(C)C)nc3C2)nc(N)n1`, for which the cytotoxicity at 10 µM in series [1] was -5.64%.
Consider `COCCNS(=O)(=O)c1ccc(Cl)c(C(=O)N(C)Cc2ccsc2)c1`, for which, in series [1], the cytotoxicity at 10 µM is -1.39%.
`CO[C@@H](C(=O)NC1CCOCC1)c1ccccc1`: the cytotoxicity at 10 µM in series [1] is -2.43%.
Regarding `COCc1cc(NCCc2ccc(OC)cc2)n2nccc2n1`, the cytotoxicity at 10 µM in series [1] turned out to be 0.266%.
With `COc1ccccc1C1(O)CCCN(C(=O)c2csc(C(C)=O)c2)C1` (stereo not given), in series [1], the cytotoxicity at 10 µM is -1.41%.
For `c1ccc(CCN2CCOC(Cn3cccn3)C2)nc1` (stereo not given), the cytotoxicity at 10 µM in series [1] was -4.48%.
For the compound `CCOc1ncccc1CNC(=O)Nc1ccccc1`, the cytotoxicity at 10 µM in series [1] is -4.87%.
In the case of `O=C(C1CC1)N1CCCC1c1nnc2n1CCCCC2` (stereo not given), the cytotoxicity at 10 µM in series [1] was -0.614%.
Consider `CN(C)C(=O)c1cccc(C[S+]([O-])CC(=O)NC2CCCC2)c1` (stereo not given), for which the cytotoxicity at 10 µM in series [1] came to 5.79%.
As for `COCC1CN(c2ncccn2)Cc2cnn(CC3CC3)c21` (stereo not given), in series [1], the cytotoxicity at 10 µM was 6.68%.
Same read-out and setting: the figure for `CS(=O)(=O)c1ccc2c(c1)N(C(=O)Cc1ccc(F)cc1)CCC2` is 9.95%.

The values are drawn from ChEMBL document CHEMBL4513216, “Probing the Open Global Health Chemical Diversity Library for Multistage-Active Starting Points for Next-Generation Antimalarials” (ACS Infect Dis, 2020).
